# Only some compounds are listed: those with a hit (about 4.3% of all), similar ones and a draw of the others.
# TAAR1 agonist: human TAAR1 agonists, primary screen, Fluo-8 calcium fluorescence, CHO RD-HGA16 cells; hit rate 0.99% among 360,000; Trace amine-associated receptor 1 (Homo sapiens), Q96RJ0; activation, % at 3 µM; vehicle wells 0%, saturating PEA agonist 100%; AID 624467, 2012;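 active means activation above the mean activation of all test compounds in the run plus 3 SD, cut at about 38% in these data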
#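 Assay system: CHO-derived RD-HGA16 cells with stable Gα16 and human TAAR1; timing: 17-24 h seeding, 75 min 37 °C dye, 30 min RT; read-out: % activation from peak over basal fluorescence ratio, DMSO-to-PEA scaled; measured by: kinetic Fluo-8 calcium fluorescence; benchmarks: low control DMSO, high control PEA (EC100); doses: 3 µM single concentration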
# MC4R barr agon: MC4R agonists recruiting beta-arrestin, primary screen, cell-based, luminescence, agonist arm of biased-ligand search. Melanocortin receptor 4 (Homo sapiens), P32245. U2OS MC4R beta-arrestin complementation; percent of melanotan II response, DMSO zero. activation, % at 8.9 µM. hit rate 0.98% among 360,000. AID 540308, 2011;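 active means activation above a per-plate cutoff, the mean activation of sample wells on that plate plus 3 SD, cut at about 8% in these data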
# TAAR1 antag: human TAAR1 antagonists, primary screen, Fluo-8 calcium fluorescence, CHO RD-HGA16 cells; antagonist; hit rate 1.5% among 360,000; Trace amine-associated receptor 1 (Homo sapiens), Q96RJ0; inhibition, % at 3 µM;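 active means inhibition above a per-plate cutoff, the mean inhibition of test compounds on that plate plus 3 SD, cut at about 49% in these data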;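 further: 0% = DMSO plus EC80 beta-PEA response and 100% = DMSO alone without agonist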
#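 Test system: hTAAR1-expressing CHO RD-HGA16 cells, Gα16-coupled; Probe or stimulus: EC80 β-phenethylamine stimulus; Compound dosing: single nominal final test compound concentration of 3 µM; Timing: 140 s kinetic read after compound, 140 s after agonist; Signal: Fluo-8 calcium-sensitive fluorescence; Measure: % inhibition of agonist calcium response; Controls: DMSO and EC80 PEA controls.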
# m5-HT2A agonist: mouse Htr2a agonists via beta-arrestin recruitment, primary screen, cell-based, luminescence. hit rate 0.66% among 360,000. activation, % at 7.6 µM. CHO-K1 mHTR2A beta-arrestin complementation; percent of 30 µM serotonin response. 5-hydroxytryptamine receptor 2A (Mus musculus), P35363;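 active means activation above a run cutoff, the mean activation of all tested compounds plus 3 SD, cut at about 14% in these data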;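 further: 0% = plate median of compound wells and 100% = 30 µM serotonin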
# Target sequence (P35363 whole entry, looked up): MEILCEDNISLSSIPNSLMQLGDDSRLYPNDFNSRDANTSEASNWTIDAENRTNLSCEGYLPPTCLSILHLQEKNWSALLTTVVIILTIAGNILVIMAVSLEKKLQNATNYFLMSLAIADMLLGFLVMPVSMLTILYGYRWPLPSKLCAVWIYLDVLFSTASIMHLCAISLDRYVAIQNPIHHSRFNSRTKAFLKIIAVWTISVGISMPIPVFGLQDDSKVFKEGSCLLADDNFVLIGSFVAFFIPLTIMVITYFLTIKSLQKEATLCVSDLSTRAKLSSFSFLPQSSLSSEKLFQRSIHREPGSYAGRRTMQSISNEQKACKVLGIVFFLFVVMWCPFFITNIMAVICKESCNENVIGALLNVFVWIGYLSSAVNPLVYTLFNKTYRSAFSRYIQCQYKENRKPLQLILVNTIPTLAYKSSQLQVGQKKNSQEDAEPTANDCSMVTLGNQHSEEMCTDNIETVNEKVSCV
# Beta2AR agonist: beta2AR agonists driving receptor internalization, primary screen, cell-based, FAP fluorogen, flow cytometry | hit rate 0.43% among 340,000 | AID 504454, 2011 | Beta-2 adrenergic receptor (Homo sapiens), P07550 | Am2.2-beta2AR cells | response, % (test concentration not listed);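 active means response above a set limit, near 3 SD of response in nonfluorescent compounds, cut at about 42% in these data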
# MC4R antag cAMP: MC4R antagonists of cAMP signaling, primary screen, cell-based, TR-FRET, antagonist arm of biased-ligand search; Melanocortin receptor 4 (Homo sapiens), P32245; MC4R-expressing cells, MTII-stimulated cAMP, LANCE TR-FRET; inhibition, % at 6.5 µM; hit rate 0.48% among 360,000; AID 540295, 2011;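 active means inhibition above its plate's cutoff, the mean of tested wells on that plate plus 3 SD, cut at about 29% in these data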;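 further: 0% = Melanotan II alone and 100% = Melanotan II plus saturating MCL0020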
#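 System: U2OS-MC4R stable cell line; Technique: Eu-cAMP/anti-cAMP TR-FRET, emission 671 nm; Repeats: single well per compound; Also added: Melanotan II; Dosing: one concentration, 6.5 µM nominal; Schedule: 30-min compound, 1-h challenge, 1-h detection, room temperature.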
# OPRM1 ag: OPRM1 agonists via beta-arrestin recruitment, confirmation, counter-screen for mouse HTR2A agonist project, cell-based, luminescence, single concentration; U2OS OPRM1 beta-arrestin PathHunter; DMSO 0%, DAMGO 9.3 µM 100%; activation, % at 9.3 µM; hit rate 5.3% among 2,300; shares compounds with m5-HT2A agonist; AID 624380, 2012;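 active means mean activation above the mean of DMSO-only wells plus 3 SD, cut at about 0.5% in these data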
# HTR2A ag conf: mouse HTR2A agonists, beta-arrestin recruitment, confirmation, cell-based, luminescence, CHO-K1 PathHunter, triplicate; shares compounds with m5-HT2A agonist; DMSO 0%, 30 µM serotonin 100%; activation, % at 7.6 µM; hit rate 19% among 2,300;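 active means mean activation across triplicates above the hit threshold derived in the original primary screen, cut at about 15% in these data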
# * marks the source's active call; other numbers are inactive results; / = no result shown.
SMILES,TAAR1 agonist,MC4R barr agon,TAAR1 antag,m5-HT2A agonist,Beta2AR agonist,MC4R antag cAMP,OPRM1 ag,HTR2A ag conf
O=C(Nc1ccccc1)N1CCN(c2nc3ccccc3s2)CC1,7.7,0.7,20.3,27.4*,-3.2,7.9,-0.5,-0.5
CC(NC(=O)Nc1nnc(C(F)(F)F)s1)(C(F)(F)F)C(F)(F)F,8.3,1.2,1.9,16.1*,21.4,4.0,0.1,14.2
CC(Cc1c[nH]c2ccccc12)NC(=O)OCCCl (centres undefined),6.1,-2.1,-13.3,19.6*,-6.7,-0.6,-0.5,-0.6
CC(=O)NC(c1ccccc1)c1nc(-c2cccc(C(F)(F)F)c2)cs1 (centres undefined),0.8,-0.2,-18.6,-2.1,/,10.1,/,/
CCCCNC(=O)C[C@H]1C[C@@]2(C(=O)OC)C(=C[C@H](C(C)(C)C)O[C@@H]2C)N(Cc2ccccc2)C1=O,-2.1,/,-41.8,/,/,/,/,/
CC(=O)c1ccc(Sc2ccccn2)c([N+](=O)[O-])c1,1.2,0.5,-1.6,2.8,1.7,-2.4,/,/
COc1cccc(OC)c1C(=O)OCC(=O)N(c1ccccc1)C1CCCCC1,35.7,0.0,5.7,0.3,1.3,-1.6,/,/
c1ccc(N2CCN(Cc3ccc4c(c3)OCO4)CC2)nc1,3.2,0.2,-25.8,31.7*,-2.8,8.6,-0.6,113.2*
Cc1ccc(N2C(=O)C3CC(c4ccccc4)=C4C5C=CC(C6C(=O)N(c7ccc(C)cc7C)C(=O)C56)C4C3C2=O)c(C)c1 (centres undefined),/,-0.3,/,0.1,0.2,5.9,/,/
CC(C)c1[nH]nc2c1C1(CCN(Cc3ccccc3)CC1)C(C#N)=C(N)O2,8.1,-0.6,9.2,30.7*,19.1,5.3,-0.5,-4.8
O=C1CC(=O)Nc2cc(S(=O)(=O)N3CCOc4ccccc43)ccc2N1,1.6,0.7,-11.2,25.6*,-8.9,1.2,-0.7,-2.2
CCOc1ccc(CN2CCN(C(=O)c3ccco3)CC2)cc1,3.1,-0.6,-0.4,24.0*,2.4,1.5,-0.2,129.5*
Cc1ccc(S(=O)(=O)NC(=O)NCc2ccccn2)cc1,5.7,1.0,-13.9,14.4*,5.5,-6.0,-0.5,-2.7
Cc1c(C)c2ccc(OCC(=O)Nc3ccccn3)cc2oc1=O,0.2,-2.7,-12.6,17.8*,2.8,2.1,-0.7,-2.7
CCN(C(=O)COC(=O)/C=C/c1ccc(OC)c(OC)c1)c1c(N)n(Cc2ccccc2)c(=O)[nH]c1=O,13.6,-2.1,-0.9,11.1,-6.7,10.0,/,/
COc1cc(-c2nnc(-c3cc(-c4ccccc4)nc4ccccc34)o2)cc(OC)c1OC,-0.3,0.7,-4.8,3.8,-4.5,-1.4,/,/
CC(/C=C/C1(O)C(C)CC(O)CC1(C)C)OC1OC(CO)C(O)C(O)C1O (centres undefined),1.1,-2.3,-12.7,38.7*,2.0,4.8,-0.5,-0.6
Cc1ccc(CNC(=O)c2ccc(Cn3nc(C)c(Cl)c3C)o2)cc1,-0.1,-1.9,0.7,-5.5,-1.9,-0.5,/,/
O=C1Cc2ccccc2C(=O)N1Nc1ccccc1,2.5,0.5,-19.9,-2.6,5.4,7.2,/,/
O=S(OCCN1CCCC1)C(c1ccccc1)c1ccccc1 (centres undefined),2.1,-1.1,-18.4,-2.0,5.8,2.0,/,/
Cc1ccccc1NS(=O)(=O)c1ccc(C(=O)N2CCN(S(=O)(=O)c3ccccc3)CC2)cc1,7.9,-2.9,48.5,14.8*,11.5,-1.1,-0.2,0.4
O=C(NC1CCC1)C1CCC(=O)N(Cc2ccc(Cl)cc2)C1 (centres undefined),0.7,1.4,5.2,-4.4,/,12.3,/,/
Nc1c(Cl)ncnc1N1CCCC1,8.2,-4.5,18.8,14.6*,13.0,0.5,-0.4,-2.8
COC(=O)C[C@H]1C=C[C@@H](NC(=O)C2CC2)[C@@H](CO)O1,1.5,/,-17.1,-5.6,/,/,/,/
N#Cc1ccc(Sc2ccccn2)c([N+](=O)[O-])c1,0.1,-1.0,-21.1,14.8*,-1.8,-8.8,-0.4,-4.3
SMILES,TAAR1 agonist,MC4R barr agon,TAAR1 antag,m5-HT2A agonist,Beta2AR agonist,MC4R antag cAMP,OPRM1 ag,HTR2A ag conf
Cc1ccc(Cl)cc1NC(=O)CCN1C(=O)C2C3CCC(C3)C2C1=O (centres undefined),4.7,-3.6,-0.3,-1.1,-2.2,1.0,/,/
Cc1ccc(S(=O)(=O)CC(=O)N2CCCC2)cc1,-1.4,1.6,-0.4,-4.0,-0.7,-2.0,/,/
COC(=O)C1=C(C)N(Cc2ccc(Cl)cc2)C(=S)NC1c1ccc(Cl)cc1 (centres undefined),1.9,/,15.2,/,/,/,/,/
CCOc1ccc2nc(SCC(=O)c3ccccc3)sc2c1,6.3,1.7,4.5,-2.0,4.4,4.6,/,/
CC1(C(=O)NS(=O)(=O)c2ccccc2)CCN1C(=O)c1ccc(C2CCCCC2)cc1 (centres undefined),1.0,0.7,6.0,-1.3,/,9.4,/,/
O=C(c1ccco1)N1CCN(Cc2ccccc2Br)CC1,-1.8,0.0,-8.0,15.7*,3.1,27.7,-0.7,63.8*
O=C(CSc1n[nH]c(=O)n1C1CC1)NCc1ccccc1,1.5,0.6,-3.7,14.9*,8.9,14.7,-0.7,-2.8
CC(C)=CC(=O)NCC1CCN(C(=O)C(=O)c2cc3ccccc3o2)CC1,3.5,/,-3.3,/,/,/,/,/
COc1cccc(C(=O)NCCS(=O)(=O)N2CCC(C)CC2)c1,0.8,-1.2,6.1,14.4*,-7.5,0.2,-0.5,-4.7
Cc1cccc(C(=O)OCC(=O)c2c(N)n(CC(C)C)c(=O)n(C)c2=O)c1[N+](=O)[O-],10.2,0.1,39.5,16.9*,4.6,6.5,-0.1,-0.6
C[C@H](O)[C@@H]1C(=O)N2CCc3c([nH]c4cccc(-c5ccccc5)c34)[C@@H]2C[C@@H]1N(C)C(=O)Nc1ccccc1,1.0,/,11.0,/,/,/,/,/

# From PubChem
